Active and inactive are the calls of the source. No cut-off for these calls is given here.
Experiments:
NCI-H1975 [1] = assay: Induction of apoptosis in human NCI-H1975 cells assessed as activation of caspase 9 at 0.1 to 3 uM measured after 48 hrs immunoblot analysis; type: functional, cell-based
Summary of the method: (§1)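 H1975 cells cultured with compound at the indicated concentrations for 48 h, then immunoblotted with the indicated antibodies. Lysis buffer was ice-cold RIPA-type with phosphatase and protease inhibitors, 30 min on ice. Proteins separated on 8-15% SDS-PAGE, transferred to PVDF, primary antibody overnight at 4°C, HRP secondary 1 h at room temperature, ECL detection.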

[2] = molecular target: NAD-dependent protein deacetylase sirtuin-1 (Homo sapiens, UniProt Q96EB6); assay: Inhibition of human recombinant N-terminal His-tagged SIRT1 (1 to 747 residues) expressed in Escherichia coli using Ac-RHK-K(Ac)-AMC as substrate after 30 mins in presence of NAD+ by fluorimetry analysis
Summary of the method: (§2)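 Isoform assays run by an outside contractor. […] Trichostatin A tested in parallel the same way as control.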

NCI-H1975 [3] = assay: Inhibition of PD-L1 cell surface expression in IFNgamma-stimulated human NCI-H1975 cells at 0.74 uM after 48 hrs by FITC staining based FACScan flow cytometry analysis; type: functional
Summary of the method: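 Cells seeded at 3.2×10^5/well and treated with IFN-γ 20 ng/ml with or without compound for 48 h. Then 3×10^5 cells stained with mouse anti-PD-L1 5 µg/ml for 1 h, followed by FITC goat anti-mouse IgG for 1 h, in PBS/0.05% BSA. FITC mean fluorescence intensity measured by FACScan and expressed relative to untreated cells. Mean ± S.D. of three independent experiments.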

A549 = assay: Antiproliferative activity against human A549 cells assessed as cell growth inhibition after 48 hrs by sulforhodamine B assay; type: functional; settings: Homo sapiens, A549, 48 h
Summary of the method: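 Cells seeded at 5000/well overnight; baseline plate fixed with 10% TCA at time of compound addition (T0). Treated with DMSO or graded doses for 48 h, fixed with 10% TCA, stained with 0.4% (w/v) SRB in 1% acetic acid, washed with 1% acetic acid, dye solubilised in 10 mM Trizma base, absorbance at 515 nm. GI50 from T0-corrected growth; at least three independent experiments, SD reported.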

[4] = molecular target: Histone deacetylase (Homo sapiens) (UniProt Q13547+O15379+Q9UBN7+Q92769+Q9UQL6+Q8WUI4+Q9BY41+Q96DB2+P56524+Q9UKV0+Q969S8); assay: Inhibition of HDAC in human H1975 cells assessed as Histone H3 acetylation after 24 hrs by Western blot analysis; type: cell-based
Summary of the method: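 Whole-cell lysates from H1975 cells after 24 h culture with compound at the indicated concentrations. Acetylated α-tubulin and acetylated histone H3 detected by immunoblot: SDS-PAGE, PVDF transfer, primary antibody overnight at 4°C, HRP secondary, ECL. Repeated at least three times.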

HCT-116 = assay: cells; type: functional; settings: Homo sapiens, HCT-116, 48 h
[5] = molecular target: T1, Heat shock protein HSP90 (Homo sapiens) (UniProt P07900+P08238); assay: Inhibition of HSP90 in human H1975 cells assessed as induction of HSP70 expression by Western blot analysis; type: cell-based
Summary of the method: (§3)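 H1975 cells given DMSO or 0.1-3 μM compound for 24 h, or 1 μM for varying times. HSP70 and HSP90 client proteins detected by Western blot of whole-cell lysates, with GAPDH as internal control. Repeated in at least three independent experiments.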

Histone deacetylase 11 = Histone deacetylase 11 (Homo sapiens, UniProt Q96DB2); assay: Inhibition of human recombinant N-terminal Streptavidin2-tagged HDAC11 (1 to 347 residues) expressed in baculovirus infected insect cells using Boc-Lys(TFA)-AMC as substrate after 60 mins by fluorescence assay; summary of the method: as §2
[6] = molecular target: T1, Heat shock protein HSP90 (Homo sapiens); assay: Inhibition of HSP90 in human H1975 cells assessed as downregulation of FAK protein level by Western blot analysis; type: cell-based; summary of the method: as §3
[7] = molecular target: T1, Heat shock protein HSP90 (Homo sapiens); assay: Inhibition of HSP90 in human H1975 cells assessed as downregulation of SRC protein level by Western blot analysis; type: cell-based; summary of the method: as §3
NCI-H1975 [8] = assay: Induction of apoptosis in human NCI-H1975 cells assessed as activation of gamma H2AX at 0.1 to 3 uM measured after 48 hrs immunoblot analysis; type: functional, cell-based; summary of the method: as §1
NCI-H1975 [9] = assay: Induction of apoptosis in human NCI-H1975 cells assessed as activation of caspase 8 at 0.1 to 3 uM measured after 48 hrs immunoblot analysis; type: functional, cell-based; summary of the method: as §1
Histone deacetylase 2 = Histone deacetylase 2 (Homo sapiens, UniProt Q92769); assay: Inhibition of recombinant human GST-tagged HDAC2 (1 to 488 residues) expressed in baculovirus infected sf21 cells using RHK-K(Ac)-AMC as substrate after 60 mins by fluorimetry assay; summary of the method: as §2
NCI-H1975 [10] = assay: Induction of apoptosis in human NCI-H1975 cells assessed as activation of PARP at 0.1 to 3 uM measured after 48 hrs immunoblot analysis; type: functional, cell-based; summary of the method: as §1
Histone deacetylase 5 = Histone deacetylase 5 (Homo sapiens, UniProt Q9UQL6); assay: Inhibition of recombinant human C-terminal His-fusion tagged HDAC5 (657 to 1123 residues) expressed in baculovirus infected insect cells using Boc-K(Ac)-AMC as substrate after 60 mins by fluorimetry analysis; summary of the method: as §2
[11] = molecular target: Protein deacetylase HDAC6 (Homo sapiens, UniProt Q9UBN7); assay: Inhibition of recombinant human N-terminal GST-tagged HDAC6 (1 to 1125 residues) expressed in baculovirus infected insect cells using RHK-K(Ac)-AMC as substrate after 90 mins by fluorimetry analysis; summary of the method: as §2
[12] = molecular target: Polyamine deacetylase HDAC10 (Homo sapiens, UniProt Q969S8); assay: Inhibition of human HDAC10 using fluorescent-labelled p53 residues 379 to 382 (RHKKAc) peptide as substrate by fluorescence assay; summary of the method: as §2
[13] = molecular target: T1, Heat shock protein HSP90 (Homo sapiens); assay: Inhibition of HSP90 in human H1975 cells assessed as downregulation of Rb protein level by Western blot analysis; type: cell-based; summary of the method: as §3
Histone deacetylase = type: cell-based, Homo sapiens; settings: hela
Histone deacetylase 3 = Histone deacetylase 3 (Homo sapiens, UniProt O15379); assay: Inhibition of human recombinant full length C-terminal His-tagged HDAC3 (1 to 428 residues) expressed in baculovirus infected insect cells using RHK-K(Ac)-AMC as substrate after 60 mins by fluorimetry analysis; summary of the method: as §2
NCI-H1975 [14] = assay: Induction of apoptosis in human NCI-H1975 cells assessed as activation of caspase 3 at 0.1 to 3 uM measured after 48 hrs immunoblot analysis; type: functional, cell-based; summary of the method: as §1
NCI-H1975 [15] = assay: Cell cycle arrest in human NCI-H1975 cells assessed as increase in accumulation at sub-G1 phase at 0.1 to 3 uM after 48 hrs by propidium iodide/RNase staining based FACScan flow cytometry analysis; type: functional
Summary of the method: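 H1975 cells seeded at 2.5×10^5/well, left overnight, then exposed to DMSO or compound at several concentrations for 48 h. Washed in PBS, fixed in ice-cold 70% ethanol at -20 °C overnight, stained with propidium iodide 80 ug/ml plus 0.1% Triton X-100 and RNase A 100 ug/ml in PBS. DNA content read by FACScan.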

[16] = molecular target: T1, Heat shock protein HSP90 (Homo sapiens); assay: Inhibition of HSP90 in human H1975 cells assessed as downregulation of EGFR protein level by Western blot analysis; type: cell-based; summary of the method: as §3

Sequence of Polyamine deacetylase HDAC10 (Q969S8 whole entry, the tested form may be a part): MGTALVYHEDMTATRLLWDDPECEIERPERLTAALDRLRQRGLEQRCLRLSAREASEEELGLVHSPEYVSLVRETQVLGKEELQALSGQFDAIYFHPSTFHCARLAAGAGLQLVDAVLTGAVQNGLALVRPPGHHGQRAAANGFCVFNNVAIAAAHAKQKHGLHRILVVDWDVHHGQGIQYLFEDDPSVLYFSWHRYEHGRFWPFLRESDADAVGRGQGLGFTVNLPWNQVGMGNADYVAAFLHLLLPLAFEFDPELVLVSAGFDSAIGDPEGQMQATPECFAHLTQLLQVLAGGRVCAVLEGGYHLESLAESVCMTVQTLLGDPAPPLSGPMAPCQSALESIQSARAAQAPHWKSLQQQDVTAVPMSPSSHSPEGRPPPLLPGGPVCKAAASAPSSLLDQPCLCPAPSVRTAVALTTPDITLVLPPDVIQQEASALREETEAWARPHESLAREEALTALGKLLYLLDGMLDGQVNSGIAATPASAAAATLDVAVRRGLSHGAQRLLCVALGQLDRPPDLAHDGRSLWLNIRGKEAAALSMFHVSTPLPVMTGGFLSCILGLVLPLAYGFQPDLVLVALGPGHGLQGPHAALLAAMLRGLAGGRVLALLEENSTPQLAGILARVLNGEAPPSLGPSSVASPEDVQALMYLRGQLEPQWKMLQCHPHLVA
Sequence of Histone deacetylase 11 (Q96DB2 whole entry, the tested form may be a part): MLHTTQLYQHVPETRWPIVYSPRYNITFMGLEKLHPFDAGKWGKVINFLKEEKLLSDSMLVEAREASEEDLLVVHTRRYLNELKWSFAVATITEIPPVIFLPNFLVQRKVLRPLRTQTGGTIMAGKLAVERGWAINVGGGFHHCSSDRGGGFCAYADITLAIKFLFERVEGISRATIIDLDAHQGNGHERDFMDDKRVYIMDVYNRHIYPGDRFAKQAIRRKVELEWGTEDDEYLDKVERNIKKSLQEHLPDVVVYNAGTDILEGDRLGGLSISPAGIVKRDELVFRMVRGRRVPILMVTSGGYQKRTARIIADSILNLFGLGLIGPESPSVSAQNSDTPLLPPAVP
Sequence of Histone deacetylase 2 (Q92769 whole entry, the tested form may be a part): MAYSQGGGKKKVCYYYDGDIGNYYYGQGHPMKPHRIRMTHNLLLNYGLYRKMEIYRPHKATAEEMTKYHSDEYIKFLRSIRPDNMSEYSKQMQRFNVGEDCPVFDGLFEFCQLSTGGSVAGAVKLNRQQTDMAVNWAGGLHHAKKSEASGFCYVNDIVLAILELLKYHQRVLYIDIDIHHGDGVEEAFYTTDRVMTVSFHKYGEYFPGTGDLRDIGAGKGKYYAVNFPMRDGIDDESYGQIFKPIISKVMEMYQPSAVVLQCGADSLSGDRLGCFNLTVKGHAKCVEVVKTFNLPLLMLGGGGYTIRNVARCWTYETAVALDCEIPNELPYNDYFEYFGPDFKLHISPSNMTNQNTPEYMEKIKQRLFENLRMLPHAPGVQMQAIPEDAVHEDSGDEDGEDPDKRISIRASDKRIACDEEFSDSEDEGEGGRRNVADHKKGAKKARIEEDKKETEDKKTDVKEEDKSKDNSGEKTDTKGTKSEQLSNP
Sequence of Histone deacetylase 3 (O15379 whole entry, the tested form may be a part): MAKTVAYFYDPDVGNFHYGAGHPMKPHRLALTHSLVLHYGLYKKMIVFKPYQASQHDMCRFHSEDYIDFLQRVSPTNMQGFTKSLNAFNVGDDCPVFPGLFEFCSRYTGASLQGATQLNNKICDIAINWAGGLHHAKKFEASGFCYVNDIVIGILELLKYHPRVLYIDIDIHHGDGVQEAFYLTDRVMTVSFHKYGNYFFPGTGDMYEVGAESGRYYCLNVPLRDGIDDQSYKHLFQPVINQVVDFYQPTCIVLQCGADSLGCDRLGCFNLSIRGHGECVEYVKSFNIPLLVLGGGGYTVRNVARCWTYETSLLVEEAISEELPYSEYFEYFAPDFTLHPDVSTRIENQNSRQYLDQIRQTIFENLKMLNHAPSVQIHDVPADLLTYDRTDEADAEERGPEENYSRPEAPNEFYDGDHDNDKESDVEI
Sequence of NAD-dependent protein deacetylase sirtuin-1 (Q96EB6 whole entry, the tested form may be a part, canonical isoform): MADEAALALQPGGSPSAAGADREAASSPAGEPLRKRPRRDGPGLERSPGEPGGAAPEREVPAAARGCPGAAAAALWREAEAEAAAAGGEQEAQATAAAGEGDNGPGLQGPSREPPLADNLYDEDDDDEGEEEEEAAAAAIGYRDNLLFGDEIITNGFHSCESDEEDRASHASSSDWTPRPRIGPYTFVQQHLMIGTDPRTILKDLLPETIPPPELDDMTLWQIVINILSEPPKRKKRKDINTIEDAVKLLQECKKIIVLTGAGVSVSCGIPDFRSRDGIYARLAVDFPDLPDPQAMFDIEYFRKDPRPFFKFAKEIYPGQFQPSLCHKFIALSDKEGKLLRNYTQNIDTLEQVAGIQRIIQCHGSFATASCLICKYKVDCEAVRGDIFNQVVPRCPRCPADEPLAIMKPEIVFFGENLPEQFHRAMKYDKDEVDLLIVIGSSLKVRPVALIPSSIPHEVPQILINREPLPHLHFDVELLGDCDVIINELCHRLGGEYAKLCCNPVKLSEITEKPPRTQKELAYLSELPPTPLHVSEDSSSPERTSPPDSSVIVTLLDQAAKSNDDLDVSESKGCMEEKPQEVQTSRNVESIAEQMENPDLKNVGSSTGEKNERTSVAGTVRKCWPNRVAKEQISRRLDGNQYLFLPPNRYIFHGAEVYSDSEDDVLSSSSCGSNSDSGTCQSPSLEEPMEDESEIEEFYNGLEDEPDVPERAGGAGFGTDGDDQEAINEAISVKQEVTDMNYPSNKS
Sequence of Histone deacetylase 5 (Q9UQL6 whole entry, the tested form may be a part): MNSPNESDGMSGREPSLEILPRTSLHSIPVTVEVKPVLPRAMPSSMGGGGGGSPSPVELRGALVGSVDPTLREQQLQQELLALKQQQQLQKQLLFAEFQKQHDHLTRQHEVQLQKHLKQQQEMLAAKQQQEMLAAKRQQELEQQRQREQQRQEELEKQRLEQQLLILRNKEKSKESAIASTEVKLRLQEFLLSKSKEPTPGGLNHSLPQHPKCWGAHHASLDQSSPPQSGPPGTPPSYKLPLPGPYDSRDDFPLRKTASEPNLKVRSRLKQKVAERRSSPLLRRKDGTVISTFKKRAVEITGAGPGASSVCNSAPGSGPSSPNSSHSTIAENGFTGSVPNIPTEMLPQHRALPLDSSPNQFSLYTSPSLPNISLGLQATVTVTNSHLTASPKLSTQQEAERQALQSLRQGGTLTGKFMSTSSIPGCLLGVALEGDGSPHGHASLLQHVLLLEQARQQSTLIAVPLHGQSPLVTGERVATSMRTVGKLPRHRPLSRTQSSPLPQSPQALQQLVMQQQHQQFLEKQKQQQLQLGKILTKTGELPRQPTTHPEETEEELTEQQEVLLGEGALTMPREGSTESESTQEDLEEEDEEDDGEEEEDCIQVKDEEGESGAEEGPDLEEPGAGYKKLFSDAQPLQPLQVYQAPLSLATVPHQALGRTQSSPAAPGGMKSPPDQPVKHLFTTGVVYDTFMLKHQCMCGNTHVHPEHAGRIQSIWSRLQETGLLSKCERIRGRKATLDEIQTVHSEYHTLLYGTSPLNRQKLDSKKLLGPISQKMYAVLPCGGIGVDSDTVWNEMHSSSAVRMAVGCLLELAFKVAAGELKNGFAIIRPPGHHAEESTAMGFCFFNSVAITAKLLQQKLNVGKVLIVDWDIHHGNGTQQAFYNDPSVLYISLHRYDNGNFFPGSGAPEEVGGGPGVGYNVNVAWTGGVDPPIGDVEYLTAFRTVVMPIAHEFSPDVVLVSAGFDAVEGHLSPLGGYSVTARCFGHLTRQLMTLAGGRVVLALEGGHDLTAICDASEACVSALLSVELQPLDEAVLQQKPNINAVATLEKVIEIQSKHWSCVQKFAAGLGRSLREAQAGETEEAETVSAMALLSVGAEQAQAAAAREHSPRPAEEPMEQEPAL
Sequence of Protein deacetylase HDAC6 (Q9UBN7 whole entry, the tested form may be a part): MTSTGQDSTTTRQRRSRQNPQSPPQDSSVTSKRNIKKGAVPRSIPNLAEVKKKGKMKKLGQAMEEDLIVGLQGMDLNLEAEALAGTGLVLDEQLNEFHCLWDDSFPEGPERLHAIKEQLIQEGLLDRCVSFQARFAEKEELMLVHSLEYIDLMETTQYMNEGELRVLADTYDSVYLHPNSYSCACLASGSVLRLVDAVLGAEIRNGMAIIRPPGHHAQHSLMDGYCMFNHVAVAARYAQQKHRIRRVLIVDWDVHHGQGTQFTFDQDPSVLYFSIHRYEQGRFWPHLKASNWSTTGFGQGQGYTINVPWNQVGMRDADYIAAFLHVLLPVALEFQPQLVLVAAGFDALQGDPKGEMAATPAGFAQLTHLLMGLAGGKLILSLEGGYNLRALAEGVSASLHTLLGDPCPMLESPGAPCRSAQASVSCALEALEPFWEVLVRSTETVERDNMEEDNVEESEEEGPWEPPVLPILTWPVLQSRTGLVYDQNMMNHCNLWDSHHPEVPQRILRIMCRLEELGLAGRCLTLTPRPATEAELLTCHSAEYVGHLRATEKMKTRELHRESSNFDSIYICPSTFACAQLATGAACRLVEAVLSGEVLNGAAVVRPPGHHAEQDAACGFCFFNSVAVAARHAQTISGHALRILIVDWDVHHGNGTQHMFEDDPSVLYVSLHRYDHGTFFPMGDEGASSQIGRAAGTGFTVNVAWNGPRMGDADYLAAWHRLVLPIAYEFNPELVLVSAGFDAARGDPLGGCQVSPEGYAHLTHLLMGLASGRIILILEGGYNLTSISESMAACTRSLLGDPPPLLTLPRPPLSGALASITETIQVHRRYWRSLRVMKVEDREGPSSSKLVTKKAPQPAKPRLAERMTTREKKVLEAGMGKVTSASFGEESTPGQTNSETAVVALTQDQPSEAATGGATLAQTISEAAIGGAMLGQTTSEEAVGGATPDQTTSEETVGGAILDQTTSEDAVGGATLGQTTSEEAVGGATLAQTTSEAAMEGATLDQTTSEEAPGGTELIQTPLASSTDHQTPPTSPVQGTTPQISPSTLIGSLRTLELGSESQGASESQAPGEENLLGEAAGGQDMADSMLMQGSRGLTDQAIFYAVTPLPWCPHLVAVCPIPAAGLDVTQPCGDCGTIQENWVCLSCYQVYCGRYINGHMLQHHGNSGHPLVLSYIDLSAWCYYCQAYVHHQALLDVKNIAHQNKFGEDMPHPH

| Compound | Activity (NCI-H1975 [1]) | IC50 [2] | inhibition (NCI-H1975 [3]) | GI50 (A549) | inhibition [4] | GI50 (HCT-116) | inhibition [5] | IC50 (Histone deacetylase 11) | inhibition [6] | inhibition [7] | Activity (NCI-H1975 [8]) | Activity (NCI-H1975 [9]) | IC50 (Histone deacetylase 2) | Activity (NCI-H1975 [10]) | IC50 (Histone deacetylase 5) | IC50 [11] | IC50 [12] | inhibition [13] | IC50 (Histone deacetylase) | IC50 (Histone deacetylase 3) | further results |
| --- | --- | --- | --- | --- | --- | --- | --- | --- | --- | --- | --- | --- | --- | --- | --- | --- | --- | --- | --- | --- | --- |
| CC(C)c1cc(C(=O)N(C)c2ccc(NC(=O)CCCCCCCC(=O)NO)cc2)c(O)cc1O | Active | > 10 µM | Active | 440 nM | Dose-dependent effect | 1060 nM | Active | 1890 nM | Active | Active | Active | Active | 4.91 µM | Active | 5.41 µM | 316 nM | > 10000 nM | Active | 361 nM | 1440 nM | Activity (NCI-H1975 [14]): Active; Activity (NCI-H1975 [15]): Active; inhibition [16]: Active |
| CC(C)c1cc(C(=O)N(C)c2ccc(NC(=O)CCCCCCC(=O)NO)cc2)c(O)cc1O | Active | > 10 µM | Active | 770 nM | Dose-dependent effect | 830 nM | Active | 3610 nM | Active | Active | Active | Active | 1.19 µM | Active | 7.86 µM | 40 nM | 2670 nM | Active | 195 nM | 2060 nM | Activity (NCI-H1975 [14]): Active; Activity (NCI-H1975 [15]): Active; inhibition [16]: Active |
